High-throughput results (PubChem)
Compounds with a hit are over-represented: about 2.4% of the library has one in this group of screens.
pCIP destab – compounds decreasing mouse p/CIP protein stability; Q05BA5; F442A p/CIP-EGFP cells, EGFP fluorescence, 16 h; decrease of EGFP signal, % at 10 µM; 0.01% of 290,000 active;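 active means EGFP signal decrease of at least 30% at 10 µM or well 3 SD below plate mean, unless failing retest; inactive means the rest, including hits failing retest or dose response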
Cardio protect – modulators protecting cardiomyocytes from myocardial damage | H9c2 cardiomyocytes, H2O2 injury protection, ATPLite, 2 h | protection from H2O2 cell death, % at 20 µM | 0.63% of 360,000 active;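 active means compounds giving at least 50% protection of heart cells from peroxide-induced death in the single-dose screen, raw or plate-pattern-corrected value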;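 further: 0% = DMSO wells with peroxide and 100% = DMSO wells without peroxide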
GASC-1 inh – inhibitors of human GASC-1 (JMJD2C) demethylase; 0.069% of 330,000 active; inhibition, % at 2.35 µM; Q9H3R0; GST-JMJD2C(1-420) H3K9me3 demethylation, DELFIA europium;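 active means more than half of a compound's replicate wells show inhibition beyond 50%, single wells judged on their own value; inconclusive means some, but no more than half, of replicates pass 50% inhibition; inactive means no replicate passes 50% inhibition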;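 further: signal counts dimethyl H3K9 product captured on neutravidin plate; 0% = median of DMSO wells and 100% = 0.3 times that DMSO median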
T cruzi inh – blocks replication of Trypanosoma cruzi; T. cruzi beta-gal in NIH3T3, luminescence, 90 h; inhibition, % (test concentration not listed); 1.4% of 300,000 active;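 active means mean inhibition across valid replicates above about 55%, limit read from the data; inconclusive means mean below that limit but half or more replicates reach it; inactive means mean below it, under half of replicates reach it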;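 further: signal also drops with host cell toxicity which is not excluded here; 0% = plate median of DMSO wells and 100% = zero luminescence signal; higher percent means less beta-gal luminescence so fewer parasites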
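Assay system: NIH/3T3 fibroblasts plus reporter T. cruzi. Amount: NIH/3T3 cells, 5,000 per well. Buffer or medium: DMEM, 2% fetal bovine serum. Doses: compound pinned at 50 nL/well, DMSO. Schedule: ≥90 h infection period, 3 h prior cell attachment. Signal: luminescent β-galactosidase signal after 60 min lysis. Read-out: parasite load inhibition, %.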
PP5 primary – blocks human protein phosphatase 5 activity. P53041. inhibition, % at 6.7 µM. purified PP5c, OMFP substrate fluorescence. 0.18% of 320,000 active;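 active means inhibition above the campaign's mean inhibition across all tested compounds plus 3 SD, cut at about 9.5% in these data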;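 further: 0% = DMSO only and 100% = 100 µM cantharidin control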
Target sequence (P53041 whole entry, looked up): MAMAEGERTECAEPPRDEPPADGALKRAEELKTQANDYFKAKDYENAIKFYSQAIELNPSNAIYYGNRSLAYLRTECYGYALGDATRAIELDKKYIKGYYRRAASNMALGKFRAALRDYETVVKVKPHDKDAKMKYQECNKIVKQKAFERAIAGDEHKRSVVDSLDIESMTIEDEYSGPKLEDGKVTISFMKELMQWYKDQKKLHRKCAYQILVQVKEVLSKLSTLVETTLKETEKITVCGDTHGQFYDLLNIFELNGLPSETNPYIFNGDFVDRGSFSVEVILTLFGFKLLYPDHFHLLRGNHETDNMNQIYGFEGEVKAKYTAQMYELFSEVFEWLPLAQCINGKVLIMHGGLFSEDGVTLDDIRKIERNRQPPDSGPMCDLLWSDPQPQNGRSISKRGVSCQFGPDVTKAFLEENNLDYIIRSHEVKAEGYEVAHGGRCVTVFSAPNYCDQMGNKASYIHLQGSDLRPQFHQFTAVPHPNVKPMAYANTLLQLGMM
CTSL1 counter – blocks F. hepatica cathepsin L1 in PFM18AAP counter-screen. inhibition, % at 5.96 µM. 0.49% of 300,000 active. recombinant F. hepatica cathepsin L1, Z-Leu-Arg-MCA fluorescence. AID 1906;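 active means inhibition above the mean of all tested compounds plus 3 SD, set per screening campaign, cut at about 17% in these data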;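 further: 0% = plate median of test compound wells and 100% = 1 µM Z-Phe-Ala-diazomethylketone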
* = called active by the depositor; ? = inconclusive; . = no result shown.

SMILES | pCIP destab | Cardio protect | GASC-1 inh | T cruzi inh | PP5 primary | CTSL1 counter
CCCc1cc(-c2nc(N)ncc2-c2ccc3c(c2)OCCCO3)c(O)cc1OC | -12.5 | -19.2 | 2.0 | 58.0* | 3.8 | 1.2
COc1ccc(NC(=O)CCCNC(=O)c2ccc(Cl)cc2)cc1S(=O)(=O)N1CCOCC1 | . | -1.5 | . | . | . | .
CCC(C)NCCOc1ccc(Br)cc1 (configuration not stated) | 4.9 | 4.6 | -2.5 | -8.0 | -1.8 | 2.7
CCOc1ccc(-c2n[nH]c(=S)c3ccccc23)cc1 | -13.2 | -6.3 | 8.3 | 8.0 | -0.5 | 9.8
Cc1ccc(CNC(=O)c2nnn(CC(=O)Nc3cccc(C)c3C)c2N)cc1 | 8.0 | -2.0 | 4.9 | -15.9 | -0.6 | -3.2
CC(=O)Nc1ccc(OC(=O)c2ccc(Cl)cc2)cc1 | -14.5 | -1.4 | -12.1 | -4.8 | -0.1 | 1.4
COc1ccc2c(/C=C/c3cc[n+](C)cc3)c[nH]c2c1 | -68.1 | 3.4 | -13.7 | 53.9 | 0.0 | 5.3
CCC(C)Nc1nc(-c2ccccn2)nc2ccccc12 (configuration not stated) | -5.4 | -1.4 | -8.8 | 64.4* | 1.8 | 4.2
Cc1cccc2sc(N(CCN(C)C)C(=O)C3CCN(S(=O)(=O)c4cccs4)CC3)nc12 | . | 21.4 | 0.8 | 57.3* | 0.3 | 1.3
CCCS(=O)(=O)NC(=O)C1(C)CCN(C(=O)c2cncc(Br)c2)C1 (configuration not stated) | . | 4.1 | . | . | . | .
Cc1ccc(CSCC(=O)N2CCN(c3ccc(F)cc3)CC2)cc1 | 7.0 | -4.0 | -0.8 | 56.7* | 2.4 | 4.1
COc1ccc(C(=O)Nc2ccc(S(=O)(=O)N3CCCC3)cc2)c(OC)c1 | -1.4 | -3.0 | 6.5 | 77.4* | 2.9 | -0.4
CC(C)[C@H](NC(=O)N1CCn2c1nc1ccccc12)C(=O)NCc1ccccc1Cl | -3.6 | -3.9 | 14.5 | 7.7 | 0.7 | 0.4
CCn1c(=O)c([N+](=O)[O-])c(Cl)c2ccccc21 | -3.1 | -14.7 | 31.4 | 70.9* | -0.1 | -1.2
CCCOc1ccc(C(=O)Nc2ccc(S(=O)(=O)NC3=NCCCCC3)cc2)cc1 | . | -3.9 | 5.3 | 6.5 | 2.9 | -0.4
CN(C)CC(=O)N1c2ccccc2CCc2ccc(NC(=O)c3ccc(N)cc3)cc21 | -5.4 | 5.0 | -2.6 | 18.1 | -2.4 | -1.8
COc1cccc(N/C(SCc2cccc([N+](=O)[O-])c2)=C(/C#N)C(N)=O)c1 | 6.8 | 6.0 | -2.5 | 67.2* | -0.6 | -6.0
O=C1N(Cc2cccc(Cl)c2)C[C@@H]2C[C@@H](c3c[nH]c4ccccc34)N3CCC[C@@]123 | -2.2 | -7.8 | -6.8 | 58.1* | 1.2 | -0.6
O=C(C1=C(O)C(=O)N(CC2CCCO2)C1c1ccccc1F)c1ccco1 (configuration not stated) | -0.7 | 7.8 | 0.8 | -6.7 | -1.5 | 3.2
COc1ccccc1C(=O)Nc1ccc(S(=O)(=O)N2CCCC2)cc1 | -16.9 | -4.3 | -2.0 | 2.1 | 1.0 | -3.3
CC(C)(c1ccccc1)c1ccc(OCC(O)CNC2CCN(Cc3ccccc3)CC2)cc1 (configuration not stated) | -14.3 | -25.7 | 4.7 | 61.6* | 0.6 | -1.4
O=C(CNC(=S)N(Cc1ccccc1)Cc1cccnc1)NC1CCCCC1 | 3.3 | 2.3 | -3.0 | 64.2* | -0.4 | -2.9
CC(C)(C)NS(=O)(=O)c1ccc(NC(=O)c2cc(-c3ccccc3)nc3ccccc23)cc1 | -18.0 | 13.3 | -26.1 | 58.7* | 2.9 | -0.2
Cc1cccc2sc(NNC(=O)c3ccc(S(=O)(=O)N4CCc5ccccc5C4)cc3)nc12 | 5.9 | 25.7 | -1.7 | 60.4* | 2.4 | 2.8
N#CC12C(=O)NC(=O)C1(C#N)C21CCCC1 (configuration not stated) | . | 2.9 | . | . | . | .
SMILES | pCIP destab | Cardio protect | GASC-1 inh | T cruzi inh | PP5 primary | CTSL1 counter
CC1CCN(CCCn2c(=S)[nH]c3ccccc3c2=O)CC1 | -8.3 | 8.8 | -5.2 | -4.7 | -2.0 | 3.9
CCOc1cccc(-c2nn(-c3ccccc3)cc2/C=C(/C#N)C(=O)NCCCn2ccnc2)c1 | -2.9 | -26.9 | -4.1 | 27.7 | 3.5 | 4.4
CCN(CC)S(=O)(=O)c1ccc(NCCCn2ccnc2)c([N+](=O)[O-])c1 | -7.0 | -2.4 | 10.3 | 21.0 | -0.3 | -4.2
COCCOC(=O)C1=C(C)NC(=O)NC1c1cn(-c2ccccc2)nc1-c1cccs1 (configuration not stated) | -4.4 | -5.3 | -7.2 | 9.2 | 5.7 | -1.4
CC(=O)CS(=O)(=O)c1ccc(Oc2ccc(S(=O)(=O)CC(C)=O)cc2)cc1 | -6.1 | -18.2 | -20.8 | -11.5 | 0.2 | 24.4*
N#CC1=C(N)C(C#N)(C#N)[C@H](c2ccncc2)[C@H]2CN(C(=O)OCc3ccccc3)CC=C12 | 3.6 | 20.4 | -2.6 | 7.5 | 5.5 | 18.8*
O=C(N/N=C/c1cc2c(cc1Br)OCO2)c1c[nH]c2ccccc12 | -3.1 | 14.1 | 46.7 | 61.7* | 6.1 | 1.0
C=C(C)Cc1c(C)nc(-c2ccccc2)[nH]c1=O | -21.0 | -2.0 | ? | -4.9 | -4.8 | 26.4*
O=S(=O)(NCC(c1cccnc1)N1CCN(c2ccccc2)CC1)c1cc(F)ccc1F (configuration not stated) | -6.8 | -1.8 | -0.8 | 76.0* | 0.5 | 7.5
Clc1ccc(Cl)c(OCc2cc(-c3ccccc3Cl)on2)c1 | -5.9 | -21.1 | 0.6 | 0.6 | -6.7 | 18.8*
COc1ccc(CC(N)c2csc(Nc3nncc4ccccc34)n2)cc1 (configuration not stated) | . | -9.9 | . | . | . | .
Fc1ccc(N2CCN(Cc3c[nH]c4ccccc34)CC2)cc1 | -4.3 | . | 12.7 | 73.2* | -2.4 | -1.6
Cc1c(C(=O)N2CCN(S(=O)(=O)c3cc(F)ccc3F)CC2)oc2ccccc12 | . | 6.0 | -5.0 | . | 5.7 | .
COc1ccc(Nc2nc(-c3ccccc3)nc3ccccc23)cc1 | 3.2 | -3.9 | -9.9 | 41.6 | 1.8 | 3.9
COc1ccc(C)cc1S(=O)(=O)NCC(c1ccc2c(c1)OCO2)N1CCN(C)CC1 (configuration not stated) | . | -2.1 | 25.8 | -12.4 | -1.1 | 1.7
OC(CN1CCN(C(c2ccccc2)c2ccccc2)CC1)c1ccccc1 (configuration not stated) | -1.4 | -5.9 | -19.2 | 1.0 | 3.3 | -6.1
COc1cc(-c2cc(C(=O)Nc3ccccc3N3CCOCC3)c3ccccc3n2)cc(OC)c1OC | -11.5 | 88.8* | -15.5 | 41.8 | -0.3 | 5.8
CCC(=O)Nc1cc(C)c(NC(=O)C23CC4CC(CC(C4)C2)C3)cn1 | -4.5 | -0.6 | 5.5 | -7.1 | 0.8 | 2.5
CCOc1ccccc1NC(=O)COC(=O)COc1cccc2c1OC(C)(C)C2 | . | 4.8 | . | . | . | .
c1ccc2c(Nc3ccc(N4CCOCC4)cc3)nc(N3CCOCC3)nc2c1 | -7.8 | 22.0 | -3.7 | 22.6 | 3.5 | 1.0
CC(=O)Nc1ccc(NS(=O)(=O)c2cc(-c3n[nH]c(=O)c4ccccc34)ccc2C)cc1 | -3.6 | 56.0* | 6.8 | 3.8 | -0.7 | 3.0
O=C(Nc1nc(-c2cccnc2)cs1)c1cccc([N+](=O)[O-])c1 | -0.5 | -12.8 | 9.1 | 6.7 | -0.2 | 3.1
Cc1nnc(NC(=O)CCC(=O)NC2CCCCCCC2)s1 | 0.1 | 29.1 | 16.9 | -7.1 | 0.9 | 0.9
